Data: ChEMBL document CHEMBL1128440 (J Med Chem, 1995)

How the values were obtained:
Rattus norvegicus [1] = species: Rattus norvegicus; assay: Tissue biodistribution into estrogen-primed immature female rat uterus at 1 hr time interval; type: ADME, organism-based; details: in vivo
How it was run: (§1)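 Immature female Sprague-Dawley rats (25 days old, ≈50 g, five per time point) primed with estradiol, 5 μg sc daily for 2 days in 50% ethanol/sunflower seed oil, used 24 h after the last injection. The 18F-labeled ligand was given iv by tail vein in 10% ethanol/saline. Decapitated at 1 or 3 h; blood and organs weighed and gamma-counted. Reported as %ID/g ± SD, n = 5.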

Rattus norvegicus [2] = species: Rattus norvegicus; assay: Tissue biodistribution into estrogen-primed immature female rat brain at 1 hr low time interval; type: ADME, organism-based; details: in vivo; how it was run: as §1
Rattus norvegicus [3] = species: Rattus norvegicus; assay: Tissue biodistribution into estrogen-primed immature female rat blood at 1 hr low time interval; type: ADME, organism-based; details: in vivo; how it was run: as §1
Rattus norvegicus [4] = species: Rattus norvegicus; assay: Tissue biodistribution into estrogen-primed immature female rat uterus/muscle at 1 hr blocked time interval; type: ADME, organism-based; details: in vivo; how it was run: as §1
Rattus norvegicus [5] = species: Rattus norvegicus; assay: Tissue biodistribution into estrogen-primed immature female rat uterus at 1 hr blocked time interval; type: ADME, organism-based; details: in vivo; how it was run: as §1
Rattus norvegicus [6] = species: Rattus norvegicus; assay: Tissue biodistribution into estrogen-primed immature female rat uterus/blood at 1 hr time interval; type: ADME, organism-based; details: in vivo; how it was run: as §1
Rattus norvegicus [7] = species: Rattus norvegicus; assay: Tissue biodistribution into estrogen-primed immature female rat ovaries at 1 hr low time interval; type: ADME, organism-based, Female gonad; details: in vivo; how it was run: as §1
Rattus norvegicus [8] = species: Rattus norvegicus; assay: Tissue biodistribution into estrogen-primed immature female rat kidney at 3 hr time interval; type: ADME, organism-based; details: in vivo; how it was run: as §1
Rattus norvegicus [9] = species: Rattus norvegicus; assay: Tissue biodistribution into estrogen-primed immature female rat lung at 1 hr blocked time interval; type: ADME, organism-based; details: in vivo; how it was run: as §1
Rattus norvegicus [10] = species: Rattus norvegicus; assay: Tissue biodistribution into estrogen-primed immature female rat bone at 1 hr low time interval; type: ADME, organism-based, Bone element; details: in vivo; how it was run: as §1
Rattus norvegicus [11] = species: Rattus norvegicus; assay: Tissue biodistribution into estrogen-primed immature female rat fat at 1 hr time interval; type: ADME, organism-based, Adipose tissue; details: in vivo; how it was run: as §1
Rattus norvegicus [12] = species: Rattus norvegicus; assay: Tissue biodistribution into estrogen-primed immature female rat blood at 3 hr time interval; type: ADME, organism-based; details: in vivo; how it was run: as §1
[13] = Partition coefficient (logP); type: physicochemical; details: octanol/water; read-out: logP
How it was run: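 log P(o/w) (octanol/water) estimated by a reversed-phase HPLC method.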

Rattus norvegicus [14] = species: Rattus norvegicus; assay: Tissue biodistribution into estrogen-primed immature female rat blood at 1 hr time interval; type: ADME, organism-based; details: in vivo; how it was run: as §1
Rattus norvegicus [15] = species: Rattus norvegicus; assay: Tissue biodistribution into estrogen-primed immature female rat uterus/muscle at 3 hr time interval; type: ADME, organism-based; details: in vivo
Rattus norvegicus [16] = species: Rattus norvegicus; assay: Tissue biodistribution into estrogen-primed immature female rat brain at 1 hr time interval; type: ADME, organism-based; details: in vivo; how it was run: as §1
Rattus norvegicus [17] = species: Rattus norvegicus; assay: Tissue biodistribution into estrogen-primed immature female rat bone at 3 hr time interval; type: ADME, organism-based, Bone element; details: in vivo; how it was run: as §1
Rattus norvegicus [18] = species: Rattus norvegicus; assay: Tissue biodistribution into estrogen-primed immature female rat liver at 3 hr time interval; type: ADME, organism-based; details: in vivo; how it was run: as §1
Rattus norvegicus [19] = species: Rattus norvegicus; assay: Tissue biodistribution into estrogen-primed immature female rat liver at 1 hr time interval; type: ADME, organism-based; details: in vivo; how it was run: as §1
Rattus norvegicus [20] = species: Rattus norvegicus; assay: Tissue biodistribution into estrogen-primed immature female rat kidney at 1 hr low time interval; type: ADME, organism-based; details: in vivo; how it was run: as §1
Rattus norvegicus [21] = species: Rattus norvegicus; assay: Tissue biodistribution into estrogen-primed immature female rat muscle at 1 hr time interval; type: ADME, organism-based; details: in vivo; how it was run: as §1
Rattus norvegicus [22] = species: Rattus norvegicus; assay: Tissue biodistribution into estrogen-primed immature female rat liver at 1 hr blocked time interval; type: ADME, organism-based; details: in vivo; how it was run: as §1
Rattus norvegicus [23] = species: Rattus norvegicus; assay: Tissue biodistribution into estrogen-primed immature female rat ovaries at 3 hr time interval; type: ADME, organism-based, Female gonad; details: in vivo; how it was run: as §1
Rattus norvegicus [24] = species: Rattus norvegicus; assay: Tissue biodistribution into estrogen-primed immature female rat ovaries at 1 hr blocked time interval; type: ADME, organism-based; details: in vivo; how it was run: as §1
Rattus norvegicus [25] = species: Rattus norvegicus; assay: Tissue biodistribution into estrogen-primed immature female rat lung at 3 hr time interval; type: ADME, organism-based; details: in vivo; how it was run: as §1
[26] = target: T1, Progesterone receptor (Homo sapiens) (UniProt P06401); assay: Binding selectivity index as the ratio of RBA value to that of NSB value.
T1 sequence (whole entry): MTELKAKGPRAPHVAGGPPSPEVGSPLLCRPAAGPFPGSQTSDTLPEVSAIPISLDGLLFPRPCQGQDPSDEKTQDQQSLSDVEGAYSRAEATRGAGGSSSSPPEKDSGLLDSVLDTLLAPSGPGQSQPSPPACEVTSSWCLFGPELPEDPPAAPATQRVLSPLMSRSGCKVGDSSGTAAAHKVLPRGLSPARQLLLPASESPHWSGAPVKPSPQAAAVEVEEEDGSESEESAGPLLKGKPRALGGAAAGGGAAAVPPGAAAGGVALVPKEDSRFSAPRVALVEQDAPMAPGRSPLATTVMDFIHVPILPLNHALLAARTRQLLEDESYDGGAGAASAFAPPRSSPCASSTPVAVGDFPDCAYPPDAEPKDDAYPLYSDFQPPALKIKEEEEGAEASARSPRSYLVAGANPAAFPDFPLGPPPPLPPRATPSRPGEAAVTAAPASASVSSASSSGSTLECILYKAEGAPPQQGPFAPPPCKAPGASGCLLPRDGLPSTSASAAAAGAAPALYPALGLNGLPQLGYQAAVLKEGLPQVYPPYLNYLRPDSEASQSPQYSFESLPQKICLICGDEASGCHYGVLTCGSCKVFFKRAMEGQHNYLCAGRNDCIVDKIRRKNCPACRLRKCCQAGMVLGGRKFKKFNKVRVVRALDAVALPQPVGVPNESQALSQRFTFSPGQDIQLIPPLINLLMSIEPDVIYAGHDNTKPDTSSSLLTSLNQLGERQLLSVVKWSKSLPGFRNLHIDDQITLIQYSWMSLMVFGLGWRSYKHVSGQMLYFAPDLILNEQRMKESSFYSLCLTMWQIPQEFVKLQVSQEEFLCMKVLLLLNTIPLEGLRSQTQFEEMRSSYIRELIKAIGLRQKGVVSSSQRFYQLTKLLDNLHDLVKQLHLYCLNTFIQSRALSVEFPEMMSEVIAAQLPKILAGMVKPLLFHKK
How it was run: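 BSI calculated as the ratio of RBA to NSB.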

## CC1(c2ccco2)O[C@@H]2CC3C4CCC5=CC(=O)CC[C@@H]5C4CC[C@]3(C)[C@]2(C(=O)CF)O1 (stereo partly specified)
Rattus norvegicus [1]
  Injected dose/g: 6.51%
Rattus norvegicus [2]
  Injected dose/g: 0.34%
Rattus norvegicus [3]
  Injected dose/g: 0.35%
Rattus norvegicus [4]
  uterus/muscle ratio: 2.68
Rattus norvegicus [5]
  Injected dose/g: 1.43%
Rattus norvegicus [6]
  Uterus to blood concentration ratio: 20.09%
Rattus norvegicus [7]
  Injected dose/g: 1.58%
Rattus norvegicus [8]
  Injected dose/g: 0.76%
Rattus norvegicus [9]
  Injected dose/g: 1.16%
Rattus norvegicus [10]
  Injected dose/g: 0.84%
Rattus norvegicus [11]
  Injected dose/g: 2.86%
Rattus norvegicus [12]
  Injected dose/g: 0.14%
[13]
  logP: 4.13
Rattus norvegicus [14]
  Injected dose/g: 0.32%
Rattus norvegicus [15]
  ratio: 53.1
Rattus norvegicus [16]
  Injected dose/g: 0.58%
Rattus norvegicus [17]
  Injected dose/g: 1.51%
Rattus norvegicus [18]
  Injected dose/g: 1.61%
Rattus norvegicus [19]
  Injected dose/g: 1.26%
Rattus norvegicus [20]
  Injected dose/g: 0.97%
Rattus norvegicus [21]
  Injected dose/g: 0.64%
Rattus norvegicus [22]
  Injected dose/g: 1.52%
Rattus norvegicus [23]
  Injected dose/g: 2.66%
Rattus norvegicus [24]
  Injected dose/g: 1.52%
Rattus norvegicus [25]
  Injected dose/g: 0.27%
[26]
  BSI: 159
